Assay results as given in ChEMBL document CHEMBL4118021, “Studies of TAK1-centered polypharmacology with novel covalent TAK1 inhibitors” (Bioorg Med Chem, 2017).
Active and inactive are the calls of the source. The rule behind the calls is not given here.

Columns and labels:
[1] = molecular target: Bridging integrator 3 (Homo sapiens) (UniProt Q9NQY0); assay: Binding affinity to BIN3 in human NCI-H23 cells at 1 uM by mass spectrometry based pull down assay; format: cell-based
[2] = molecular target: Translation initiation factor eIF2B subunit gamma (Homo sapiens) (UniProt Q9NR50); assay: Binding affinity to EIF2B3 in human NCI-H23 cells at 1 uM by mass spectrometry based pull down assay; format: cell-based
[3] = molecular target: Transforming growth factor-beta-induced protein ig-h3 (Homo sapiens) (UniProt Q15582); assay: Binding affinity to TGFBI in human NCI-H358 cells at 1 uM by mass spectrometry based pull down assay; format: cell-based
[4] = molecular target: Cytoplasmic dynein 1 intermediate chain 2 (Homo sapiens) (UniProt Q13409); assay: Binding affinity to DYNC1I2 in human NCI-H23 cells at 1 uM by mass spectrometry based pull down assay; format: cell-based
[5] = molecular target: Heterogeneous nuclear ribonucleoprotein U (Homo sapiens) (UniProt Q00839); assay: Binding affinity to HNRNPU in human NCI-H23 cells at 1 uM by mass spectrometry based pull down assay; format: cell-based
[6] = molecular target: Phosphoribosylformylglycinamidine synthase (Homo sapiens) (UniProt O15067); assay: Binding affinity to PFAS in human NCI-H23 cells at 1 uM by mass spectrometry based pull down assay; format: cell-based
[7] = molecular target: T1, 80S Ribosome (Homo sapiens) (UniProt P08865+P42677+P62753+P15880+P23396+P61247+P62701+P22090+P46782+P62081+P62241+P46781+P46783+P62280+P25398+P62277+P62263+P62841+P62244+P62249+P08708+P62269+P39019+P60866+P63220+P62266+P62847+P62851+P62854+P62979+P62857+P62273+P62861+P39023+P36578+P46777+Q02878+P18124+P62424+P62917+P32969+P27635+P62906+P62913+P30050+P26373+P40429+P50914+P61313+P18621+Q07020+Q02543+P84098+P46778+P35268+P62829+P62750+P83731+P61254+P61353+P46776+P46779+P47914+P62888+P62899+P62910+P49207+P42766+P18077+Q9Y3U8+P83881+P61927+P61513+P63173+P62891+P62945+P05388+P05386); assay: Binding affinity to RPL17 in human NCI-H358 cells at 1 uM by mass spectrometry based pull down assay; format: cell-based
[8] = molecular target: Tyrosine-protein kinase Yes (Homo sapiens) (UniProt P07947); assay: Binding affinity to YES1 in human NCI-H23 cells at 1 uM by mass spectrometry based pull down assay; format: cell-based
[9] = molecular target: Bifunctional 3'-phosphoadenosine 5'-phosphosulfate synthase 2 (Homo sapiens) (UniProt O95340); assay: Binding affinity to PAPSS2 in human NCI-H23 cells at 1 uM by mass spectrometry based pull down assay; format: cell-based
[10] = molecular target: T1, 80S Ribosome (Homo sapiens); assay: Binding affinity to RPS5 in human NCI-H358 cells at 1 uM by mass spectrometry based pull down assay; format: cell-based
[11] = molecular target: Protein arginine N-methyltransferase 5 (Homo sapiens) (UniProt O14744); assay: Binding affinity to PRMT5 in human NCI-H358 cells at 1 uM by mass spectrometry based pull down assay; format: cell-based
[12] = molecular target: Ketosamine-3-kinase (Homo sapiens) (UniProt Q9HA64); assay: Binding affinity to FN3KRP in human NCI-H358 cells at 1 uM by mass spectrometry based pull down assay; format: cell-based
[13] = molecular target: Kelch-like ECH-associated protein 1 (Homo sapiens) (UniProt Q14145); assay: Binding affinity to KEAP1 in human NCI-H23 cells at 1 uM by mass spectrometry based pull down assay; format: cell-based
[14] = molecular target: N-acetyl-D-glucosamine kinase (Homo sapiens) (UniProt Q9UJ70); assay: Binding affinity to NAGK in human NCI-H23 cells at 1 uM by mass spectrometry based pull down assay; format: cell-based
[15] = molecular target: Thioredoxin (Homo sapiens) (UniProt P10599); assay: Binding affinity to TXN in human NCI-H358 cells at 1 uM by mass spectrometry based pull down assay; format: cell-based
[16] = molecular target: Dual specificity mitogen-activated protein kinase kinase 1 (Homo sapiens) (UniProt Q02750); assay: Inhibition of full length human MEK1 (1 to 393 residues) expressed in mammalian expression system assessed as enzyme activity at 1 uM by KINOMEScan assay relative to control; set-up: scale not given: the % may be the effect or the level left
Outline: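 In vitro ATP-site competition binding assay (KinomeScan) across a panel of 456 kinases. Compound was tested at 1 and 10 μM. The read-out is the binding inhibition score relative to control.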

[17] = molecular target: T2, Serine/threonine-protein kinase D2 (Homo sapiens) (UniProt Q9BZL6); assay: Inhibition of human PRKD2 (519 to 838 residues) expressed in bacterial expression system assessed as enzyme activity at 10 uM by KINOMEScan assay relative to control; set-up: scale not given: the % may be the effect or the level left
T2 sequence (whole entry): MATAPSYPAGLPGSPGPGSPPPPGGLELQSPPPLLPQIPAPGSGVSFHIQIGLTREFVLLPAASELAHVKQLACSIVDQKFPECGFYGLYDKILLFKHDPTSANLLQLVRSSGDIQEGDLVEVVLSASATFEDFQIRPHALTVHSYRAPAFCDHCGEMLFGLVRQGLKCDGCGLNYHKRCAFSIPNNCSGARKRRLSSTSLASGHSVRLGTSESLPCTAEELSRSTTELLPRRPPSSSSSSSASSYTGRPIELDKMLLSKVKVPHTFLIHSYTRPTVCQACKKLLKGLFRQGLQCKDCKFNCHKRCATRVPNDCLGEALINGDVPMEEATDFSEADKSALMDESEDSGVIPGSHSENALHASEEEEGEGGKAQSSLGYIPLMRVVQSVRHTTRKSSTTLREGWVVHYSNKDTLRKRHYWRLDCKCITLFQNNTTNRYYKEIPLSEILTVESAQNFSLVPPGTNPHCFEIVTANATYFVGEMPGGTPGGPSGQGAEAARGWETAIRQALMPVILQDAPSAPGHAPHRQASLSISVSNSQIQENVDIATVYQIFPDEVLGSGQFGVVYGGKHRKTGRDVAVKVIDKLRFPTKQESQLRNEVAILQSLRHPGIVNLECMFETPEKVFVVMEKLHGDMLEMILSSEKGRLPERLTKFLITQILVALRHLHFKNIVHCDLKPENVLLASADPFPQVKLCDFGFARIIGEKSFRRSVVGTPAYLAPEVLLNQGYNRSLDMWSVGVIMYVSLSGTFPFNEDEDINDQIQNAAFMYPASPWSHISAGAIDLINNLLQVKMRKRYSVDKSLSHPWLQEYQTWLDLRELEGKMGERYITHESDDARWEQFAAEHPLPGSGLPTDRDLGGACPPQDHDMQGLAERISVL
Outline: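 In vitro ATP-site competition binding assay across a panel of 456 kinases, with compound tested at 1 and 10 μM.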

[18] = molecular target: Eukaryotic translation initiation factor 2-alpha kinase 3 (Homo sapiens) (UniProt Q9NZJ5); assay: Inhibition of PEK in human SKCO1 cells at 1 uM after 4 hrs using biotin labeled DLKPSNIFFTMDDVVK probe by mass-spectrometric analysis relative to control; format: cell-based

Sequence of Transforming growth factor-beta-induced protein ig-h3 (Homo sapiens) (Q15582 whole entry): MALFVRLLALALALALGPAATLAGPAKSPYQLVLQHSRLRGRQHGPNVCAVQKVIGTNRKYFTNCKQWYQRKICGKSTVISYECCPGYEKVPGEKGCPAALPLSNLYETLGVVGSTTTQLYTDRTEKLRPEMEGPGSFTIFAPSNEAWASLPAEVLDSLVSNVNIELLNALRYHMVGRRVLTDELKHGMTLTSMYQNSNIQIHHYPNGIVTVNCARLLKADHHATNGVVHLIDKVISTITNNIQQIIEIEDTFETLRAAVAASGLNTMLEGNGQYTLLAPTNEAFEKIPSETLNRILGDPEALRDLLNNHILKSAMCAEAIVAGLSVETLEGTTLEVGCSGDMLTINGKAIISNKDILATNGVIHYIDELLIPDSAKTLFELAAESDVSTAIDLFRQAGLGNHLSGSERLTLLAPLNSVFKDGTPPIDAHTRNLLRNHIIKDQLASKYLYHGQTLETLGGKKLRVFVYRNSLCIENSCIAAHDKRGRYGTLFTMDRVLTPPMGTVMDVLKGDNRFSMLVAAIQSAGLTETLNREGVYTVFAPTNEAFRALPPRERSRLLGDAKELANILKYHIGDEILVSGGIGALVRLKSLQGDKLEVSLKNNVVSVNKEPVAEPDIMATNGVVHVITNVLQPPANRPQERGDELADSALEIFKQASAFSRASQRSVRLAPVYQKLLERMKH
Sequence of Dual specificity mitogen-activated protein kinase kinase 1 (Homo sapiens) (Q02750 whole entry, the tested form may be a part): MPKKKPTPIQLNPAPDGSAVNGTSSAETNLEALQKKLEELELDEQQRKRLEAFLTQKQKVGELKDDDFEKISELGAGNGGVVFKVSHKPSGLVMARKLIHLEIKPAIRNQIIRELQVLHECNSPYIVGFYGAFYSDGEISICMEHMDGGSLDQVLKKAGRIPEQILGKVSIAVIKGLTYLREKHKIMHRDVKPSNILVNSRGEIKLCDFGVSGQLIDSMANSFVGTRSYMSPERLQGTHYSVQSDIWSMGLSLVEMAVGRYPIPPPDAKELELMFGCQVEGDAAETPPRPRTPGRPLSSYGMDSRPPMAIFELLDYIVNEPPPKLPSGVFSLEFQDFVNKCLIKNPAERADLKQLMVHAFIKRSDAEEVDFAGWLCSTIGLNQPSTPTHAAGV
Sequence of Heterogeneous nuclear ribonucleoprotein U (Homo sapiens) (Q00839 whole entry): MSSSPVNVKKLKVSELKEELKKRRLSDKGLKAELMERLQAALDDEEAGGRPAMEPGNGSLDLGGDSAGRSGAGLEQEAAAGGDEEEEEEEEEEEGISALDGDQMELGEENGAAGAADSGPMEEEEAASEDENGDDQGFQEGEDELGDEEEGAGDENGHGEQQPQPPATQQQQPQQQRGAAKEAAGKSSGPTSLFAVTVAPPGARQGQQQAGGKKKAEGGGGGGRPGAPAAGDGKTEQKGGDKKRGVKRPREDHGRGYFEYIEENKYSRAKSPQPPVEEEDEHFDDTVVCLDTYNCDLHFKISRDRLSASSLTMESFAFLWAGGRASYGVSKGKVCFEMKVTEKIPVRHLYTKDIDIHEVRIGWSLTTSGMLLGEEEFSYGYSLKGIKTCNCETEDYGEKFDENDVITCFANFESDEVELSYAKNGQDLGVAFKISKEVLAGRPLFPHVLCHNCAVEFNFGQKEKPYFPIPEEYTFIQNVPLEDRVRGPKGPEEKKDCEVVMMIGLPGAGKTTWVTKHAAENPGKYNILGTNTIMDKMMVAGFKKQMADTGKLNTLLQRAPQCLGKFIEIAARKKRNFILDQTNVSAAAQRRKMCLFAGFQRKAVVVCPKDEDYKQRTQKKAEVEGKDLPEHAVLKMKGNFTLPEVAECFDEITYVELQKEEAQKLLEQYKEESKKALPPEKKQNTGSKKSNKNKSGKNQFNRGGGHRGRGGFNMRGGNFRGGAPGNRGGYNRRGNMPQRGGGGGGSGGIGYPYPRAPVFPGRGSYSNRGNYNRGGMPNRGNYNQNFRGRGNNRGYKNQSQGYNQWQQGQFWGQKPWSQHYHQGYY
Sequence of Kelch-like ECH-associated protein 1 (Homo sapiens) (Q14145 whole entry): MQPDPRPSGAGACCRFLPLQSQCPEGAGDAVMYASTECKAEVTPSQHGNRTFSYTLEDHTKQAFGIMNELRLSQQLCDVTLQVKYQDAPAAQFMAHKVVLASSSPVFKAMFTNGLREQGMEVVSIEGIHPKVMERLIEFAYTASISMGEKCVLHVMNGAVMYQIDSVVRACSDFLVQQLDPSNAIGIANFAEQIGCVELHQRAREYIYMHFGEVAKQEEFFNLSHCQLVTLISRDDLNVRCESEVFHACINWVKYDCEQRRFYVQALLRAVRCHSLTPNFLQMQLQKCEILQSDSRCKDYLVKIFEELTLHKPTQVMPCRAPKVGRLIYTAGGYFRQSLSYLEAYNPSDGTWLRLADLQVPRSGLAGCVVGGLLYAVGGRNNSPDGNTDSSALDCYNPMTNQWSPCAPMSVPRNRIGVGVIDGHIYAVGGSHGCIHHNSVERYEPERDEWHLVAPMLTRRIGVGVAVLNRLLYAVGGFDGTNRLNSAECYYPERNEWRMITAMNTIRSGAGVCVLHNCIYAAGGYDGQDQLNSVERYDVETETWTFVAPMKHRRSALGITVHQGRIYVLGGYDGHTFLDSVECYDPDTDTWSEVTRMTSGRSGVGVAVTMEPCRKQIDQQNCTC
Sequence of Bridging integrator 3 (Homo sapiens) (Q9NQY0 whole entry): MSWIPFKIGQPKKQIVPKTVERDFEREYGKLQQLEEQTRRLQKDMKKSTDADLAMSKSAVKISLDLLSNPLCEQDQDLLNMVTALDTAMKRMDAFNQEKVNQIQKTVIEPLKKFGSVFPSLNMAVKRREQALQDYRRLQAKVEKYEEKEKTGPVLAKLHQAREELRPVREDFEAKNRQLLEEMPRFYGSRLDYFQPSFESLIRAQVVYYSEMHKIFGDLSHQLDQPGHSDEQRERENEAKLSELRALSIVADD
Sequence of Phosphoribosylformylglycinamidine synthase (Homo sapiens) (O15067 whole entry): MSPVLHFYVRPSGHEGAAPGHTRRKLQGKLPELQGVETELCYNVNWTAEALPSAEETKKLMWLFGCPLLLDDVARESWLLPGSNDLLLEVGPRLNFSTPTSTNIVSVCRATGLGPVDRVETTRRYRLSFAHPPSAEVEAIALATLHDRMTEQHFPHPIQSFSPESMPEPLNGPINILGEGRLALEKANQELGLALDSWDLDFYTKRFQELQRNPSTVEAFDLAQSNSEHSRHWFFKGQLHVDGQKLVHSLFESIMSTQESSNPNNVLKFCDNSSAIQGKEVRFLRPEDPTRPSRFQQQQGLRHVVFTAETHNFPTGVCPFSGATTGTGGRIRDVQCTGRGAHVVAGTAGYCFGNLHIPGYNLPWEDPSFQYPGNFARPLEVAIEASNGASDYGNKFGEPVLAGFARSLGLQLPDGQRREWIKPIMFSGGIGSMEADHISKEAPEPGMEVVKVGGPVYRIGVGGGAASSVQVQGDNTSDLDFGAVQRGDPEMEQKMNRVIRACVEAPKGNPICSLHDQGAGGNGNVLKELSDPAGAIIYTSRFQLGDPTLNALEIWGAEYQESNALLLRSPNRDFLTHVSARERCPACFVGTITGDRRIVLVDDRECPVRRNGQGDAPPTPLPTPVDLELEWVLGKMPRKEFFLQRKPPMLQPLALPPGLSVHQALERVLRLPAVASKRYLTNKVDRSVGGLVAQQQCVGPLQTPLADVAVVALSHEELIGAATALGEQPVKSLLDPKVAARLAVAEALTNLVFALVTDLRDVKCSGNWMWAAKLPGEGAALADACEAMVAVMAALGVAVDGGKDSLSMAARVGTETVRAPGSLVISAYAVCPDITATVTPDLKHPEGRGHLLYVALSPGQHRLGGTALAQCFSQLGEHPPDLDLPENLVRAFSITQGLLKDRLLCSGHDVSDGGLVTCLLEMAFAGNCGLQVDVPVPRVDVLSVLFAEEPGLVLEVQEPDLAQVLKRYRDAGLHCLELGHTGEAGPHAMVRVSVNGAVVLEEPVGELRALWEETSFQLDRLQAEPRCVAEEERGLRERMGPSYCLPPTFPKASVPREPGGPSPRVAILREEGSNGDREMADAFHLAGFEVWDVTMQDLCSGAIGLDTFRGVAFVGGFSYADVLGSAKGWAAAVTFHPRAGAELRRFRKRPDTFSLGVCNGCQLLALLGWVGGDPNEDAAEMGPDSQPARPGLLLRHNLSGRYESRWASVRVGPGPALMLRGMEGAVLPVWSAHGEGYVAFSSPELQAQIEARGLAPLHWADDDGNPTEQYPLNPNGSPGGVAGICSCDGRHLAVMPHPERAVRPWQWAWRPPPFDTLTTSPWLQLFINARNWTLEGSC
Sequence of Translation initiation factor eIF2B subunit gamma (Homo sapiens) (Q9NR50 whole entry): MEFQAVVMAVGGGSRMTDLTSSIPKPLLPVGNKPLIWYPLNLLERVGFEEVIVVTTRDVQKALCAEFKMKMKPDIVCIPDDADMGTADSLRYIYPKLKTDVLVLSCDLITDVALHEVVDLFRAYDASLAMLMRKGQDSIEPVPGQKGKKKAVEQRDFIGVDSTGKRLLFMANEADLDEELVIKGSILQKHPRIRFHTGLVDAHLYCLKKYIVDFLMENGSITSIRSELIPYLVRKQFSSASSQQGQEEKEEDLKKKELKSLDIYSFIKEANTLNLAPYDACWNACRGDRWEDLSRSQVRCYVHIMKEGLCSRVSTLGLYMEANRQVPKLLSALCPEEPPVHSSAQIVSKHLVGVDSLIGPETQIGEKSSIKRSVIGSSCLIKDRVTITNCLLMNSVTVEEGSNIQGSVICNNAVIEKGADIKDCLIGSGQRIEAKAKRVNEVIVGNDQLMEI
Sequence of Thioredoxin (Homo sapiens) (P10599 whole entry, the tested form may be a part): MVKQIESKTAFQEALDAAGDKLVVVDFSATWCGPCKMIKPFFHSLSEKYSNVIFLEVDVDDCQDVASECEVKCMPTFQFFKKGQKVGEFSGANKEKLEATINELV
Sequence of N-acetyl-D-glucosamine kinase (Homo sapiens) (Q9UJ70 whole entry): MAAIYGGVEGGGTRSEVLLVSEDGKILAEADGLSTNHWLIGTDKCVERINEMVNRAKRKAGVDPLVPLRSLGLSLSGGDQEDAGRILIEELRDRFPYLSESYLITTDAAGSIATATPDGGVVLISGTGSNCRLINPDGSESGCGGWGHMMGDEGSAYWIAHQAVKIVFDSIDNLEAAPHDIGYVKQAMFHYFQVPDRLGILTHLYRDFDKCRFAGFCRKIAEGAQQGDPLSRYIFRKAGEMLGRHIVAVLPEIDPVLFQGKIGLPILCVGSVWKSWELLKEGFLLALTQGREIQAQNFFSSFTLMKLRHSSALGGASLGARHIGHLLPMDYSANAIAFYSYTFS

Activity [1] | Activity [2] | Activity [3] | Activity [4] | Activity [5] | Activity [6] | Activity [7] | Activity [8] | Activity [9] | Activity [10] | Activity [11] | Activity [12] | Activity [13] | Activity [14] | Activity [15] | SMILES | Activity [16] | Activity [17] | inhibition [18]
Active | Active | Active | Active | Active | Active | Active | Active | Active | Active | Active | Active | Active | Active | Active | C=CC(=O)Nc1ccccc1Nc1nc(Nc2ccc(N3CCN(CCOCCOCCOCCNC(=O)CCCC[C@@H]4SC[C@@H]5NC(=O)N[C@@H]54)CC3)cc2)ncc1Cl |  |  | 
 |  |  |  |  |  |  |  |  |  |  |  |  |  |  | COc1cc(O)c2c(c1)/C=C/C[C@H](O)[C@H](O)C(=O)/C=C\C[C@H](C)OC2=O | 0.65% | 2.5% | -10%
